In ChEMBL document CHEMBL5236607, “Membrane-Active Cyclic Amphiphilic Peptides: Broad-Spectrum Antibacterial Activity Alone and in Combination with Antibiotics” (J Med Chem, 2022):
Active and inactive are the calls of the source. The calls are words filed in the database; no cut-off is given here. Peptide text beside a SMILES is read from it.

Experiments:
Escherichia coli [1] = assay: Synergistic antibacterial activity against Escherichia coli ATCC 25922 incubated for 24 hrs in presence of meropenem by checkerboard assay; type: functional
Summary of the method: (§1)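 Checkerboard assay in MH broth. Inoculum from an LB overnight culture set to 0.5 McFarland and diluted 1/150. […] Each agent was also titrated alone. Incubation 24 h at 37 °C. FIC = combination MIC/individual MIC; FICI = sum of the FICs. Triplicate.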

Escherichia coli [2] = assay: Synergistic antibacterial activity against Escherichia coli ATCC 25922 fractional inhibitory concentration index incubated for 24 hrs in presence of Ciprofloxacin by checkerboard assay; type: functional; summary of the method: as §1
Escherichia coli [3] = assay: Synergistic antibacterial activity against Escherichia coli ATCC 25922 fractional inhibitory concentration index incubated for 24 hrs in presence of metronidazole by checkerboard assay; type: functional; summary of the method: as §1
Escherichia coli [4] = assay: Synergistic antibacterial activity against Escherichia coli ATCC 25922 fractional inhibitory concentration index incubated for 24 hrs in presence of meropenem by checkerboard assay; type: functional
Summary of the method: (§2)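 Checkerboard assay. Inoculum from an LB overnight culture at 0.5 McFarland, diluted 1/150 in MH media. […] Incubated 37 °C for 24 h. FICI = MIC combination/MIC alone summed over both agents. Triplicate.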

Escherichia coli [5] = assay: Synergistic antibacterial activity against Escherichia coli ATCC 25922 fractional inhibitory concentration incubated for 24 hrs in presence of Ciprofloxacin by checkerboard assay; type: functional; summary of the method: as §1
Staphylococcus aureus [6] = assay: Synergistic antibacterial activity against methicillin resistant Staphylococcus aureus ATCC BAA-1556 fractional inhibitory concentration incubated for 24 hrs in presence of polymyxin B by checkerboard assay; type: functional; summary of the method: as §2
Escherichia coli [7] = assay: Synergistic antibacterial activity against Escherichia coli ATCC 25922 fractional inhibitory concentration incubated for 24 hrs in presence of metronidazole by checkerboard assay; type: functional; summary of the method: as §1
Klebsiella pneumoniae [8] = assay: Antibacterial activity against multidrug resistant Klebsiella pneumoniae 1188718 after 24 hrs by microbroth dilution method; type: functional
Staphylococcus aureus [9] = assay: Synergistic antibacterial activity against methicillin resistant Staphylococcus aureus ATCC BAA-1556 incubated for 24 hrs in presence of levofloxacin by checkerboard assay; type: functional; summary of the method: as §2
Pseudomonas aeruginosa [10] = assay: Synergistic antibacterial activity against Pseudomonas aeruginosa ATCC […] incubated for 24 hrs in presence of polymyxin B by checkerboard assay; type: functional; summary of the method: as §2
Staphylococcus aureus [11] = assay: Synergistic antibacterial activity against methicillin resistant Staphylococcus aureus ATCC BAA-1556 assessed as fractional inhibitory concentration index incubated for 24 hrs in presence of tobramycin by checkerboard assay; type: functional; summary of the method: as §2
Escherichia coli [12] = assay: Synergistic antibacterial activity against Escherichia coli ATCC 25922 assessed as fractional inhibitory concentration index incubated for 24 hrs in presence of tobramycin by checkerboard assay; type: functional; summary of the method: as §1
Pseudomonas aeruginosa [13] = assay: Synergistic antibacterial activity against Pseudomonas aeruginosa ATCC […] fractional inhibitory concentration index incubated for 24 hrs in presence of polymyxin B by checkerboard assay; type: functional
Klebsiella pneumoniae [14] = assay: Synergistic antibacterial activity against Klebsiella pneumoniae ATCC BAA-1705 fractional inhibitory concentration index incubated for 24 hrs in presence of meropenem by checkerboard assay; type: functional; summary of the method: as §1
Staphylococcus aureus [15] = assay: Synergistic antibacterial activity against methicillin resistant Staphylococcus aureus ATCC BAA-1556 assessed as fractional inhibitory concentration incubated for 24 hrs in presence of tobramycin by checkerboard assay; type: functional; summary of the method: as §2
Pseudomonas aeruginosa [16] = assay: Synergistic antibacterial activity against Pseudomonas aeruginosa ATCC […] assessed as fractional inhibitory concentration incubated for 24 hrs in presence of tobramycin by checkerboard assay; type: functional
Escherichia coli [17] = assay: Synergistic antibacterial activity against Escherichia coli ATCC 25922 assessed as fractional inhibitory concentration incubated for 24 hrs in presence of tobramycin by checkerboard assay; type: functional; summary of the method: as §1
Staphylococcus aureus [18] = assay: Synergistic antibacterial activity against methicillin resistant Staphylococcus aureus ATCC BAA-1556 fractional inhibitory concentration incubated for 24 hrs in presence of levofloxacin by checkerboard assay; type: functional; summary of the method: as §2
Pseudomonas aeruginosa [19] = assay: Synergistic antibacterial activity against Pseudomonas aeruginosa ATCC […] fractional inhibitory concentration incubated for 24 hrs in presence of polymyxin B by checkerboard assay; type: functional
Klebsiella pneumoniae [20] = assay: Synergistic antibacterial activity against Klebsiella pneumoniae ATCC BAA-1705 fractional inhibitory concentration incubated for 24 hrs in presence of meropenem by checkerboard assay; type: functional; summary of the method: as §1
[21] = Therapeutic index, ratio of cytotoxicity against human HEKa to MIC for methicillin resistant Staphylococcus aureus
Staphylococcus aureus [22] = assay: Bactericidal activity against methicillin resistant Staphylococcus aureus assessed as reduction in bacterial cells at MIC after […] by time kill assay; type: functional; set-up: scale not given: the % may be the effect or the level left
Staphylococcus aureus [23] = assay: Bactericidal activity against methicillin resistant Staphylococcus aureus assessed as reduction in bacterial cells at 4 times MIC after 2 hrs by time kill assay; type: functional; set-up: scale not given: the % may be the effect or the level left
Summary of the method: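 Time-kill in Müller–Hinton media. […] Aliquots taken at 0–24 h, serially diluted and plated on MH agar. CFU counted after 24 h at 37 °C. Two independent experiments in triplicate.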

[24] = Membrano-lytic effect in bacterial inner membrane mimic DOPC/DOPG (7:3) large unilamellar vesicles assessed as calcein leakage measured upto 100 mins by multimode microplate reader assay; type: cell membranes; settings: dose 5-50 µg/ml
Summary of the method: (§3)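 Calcein (70 mM) loaded into extruded 100 nm LUVs: DOPC:DOPG 7:3 (w/w) as the bacterial mimic, DOPC/cholesterol 10:1 (w/w) as the mammalian mimic. Free dye removed by gel filtration. Liposomes at 40 μM final lipid in PBS mixed 1:1 with peptide (5–50 μg/mL). Fluorescence (ex 490/em 520 nm) read every 10 min for 100 min; Triton X-100 defines 100% release. Triplicate.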

[25] = Membrano-lytic effect in bacterial inner membrane mimic DOPC/DOPG (7:3) large unilamellar vesicles assessed as calcein leakage at 50 ug/ml measured after 90 mins by multimode microplate reader assay; type: cell membranes; settings: dose 50.0 µg/ml; summary of the method: as §3
[26] = Membrano-lytic effect in mammalian membrane mimic DOPC/cholesterol (10:1) large unilamellar vesicles assessed as calcein leakage measured at 5 to 50 microg/ml measured after 100 mins by multimode microplate reader assay; type: cell membranes; settings: dose 5-50 µg/ml; summary of the method: as §3
Cell membrane [27] = assay: Membrano-lytic activity against methicillin resistant Staphylococcus aureus assessed as change in morphology at 4 times MIC after 1 hr by SEM analysis; type: subcellular
Cell membrane [28] = assay: Membrano-lytic activity against methicillin resistant Staphylococcus aureus assessed as loss of membrane fluidity at 4 times MIC after 1 hr by SEM analysis; type: subcellular
Cell membrane [29] = assay: Membrano-lytic activity against Escherichia coli assessed as membrane atrophy at 4 times MIC after 1 hr by SEM analysis; type: subcellular
Summary of the method: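 E. coli ATCC BAA-2452 from overnight culture, suspended at 10^7 CFU/mL in 10 mM PBS pH 7.4. […] Fixed in 4% glutaraldehyde in cacodylate buffer pH 7.4 for 3 h at 4 °C, ethanol-dehydrated, HMDS-dried, Au/Pd-coated, then imaged by FE-SEM.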

Staphylococcus aureus [30] = assay: Induction of resistance development in Staphylococcus aureus ATCC 29213 assessed as increase in MIC by microtiter plate reader assay; type: functional, organism-based
Summary of the method: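 Serial passage resistance assay with 2-fold microdilution MICs in 96-well plates. Each passage takes the well with the highest concentration still permitting growth, adjusts it to 0.5 McFarland, and dilutes it to a final 5 × 10^5 CFU/mL for the next passage. Eighteen passages; MIC recorded at each. Triplicate.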

Escherichia coli [31] = assay: Induction of resistance development in Escherichia coli ATCC 25922 assessed as increase in MIC by microtiter plate reader assay; type: functional, organism-based

N=C(N)NCCC[C@@H]1NC(=O)[C@H](CCCNC(=N)N)NC(=O)[C@H](CCCNC(=N)N)NC(=O)[C@H](CCCNC(=N)N)NC(=O)[C@H](Cc2c[nH]c3ccccc23)NC(=O)[C@H](Cc2c[nH]c3ccccc23)NC(=O)[C@H](Cc2c[nH]c3ccccc23)NC(=O)[C@H](Cc2c[nH]c3ccccc23)NC(=O)[C@H](CCCNC(=N)N)NC(=O)[C@H](CCCNC(=N)N)NC1=O (cyclo(RRRRRRWWWW))
MIC (Escherichia coli [1]): 0.125 µg/mL | fractional inhibitory concentration index (FICI) (Escherichia coli [2]): 0.375 | fractional inhibitory concentration index (FICI) (Escherichia coli [3]): 0.625 | fractional inhibitory concentration index (FICI) (Escherichia coli [4]): 0.375 | FIC (Escherichia coli [5]): 0.125 | FIC (Staphylococcus aureus [6]): 0.063 | FIC (Escherichia coli [7]): 0.125

N=C(N)NCCC[C@@H]1NC(=O)[C@H](CCCNC(=N)N)NC(=O)[C@H](CCCNC(=N)N)NC(=O)[C@H](Cc2c[nH]c3ccccc23)NC(=O)[C@H](Cc2c[nH]c3ccccc23)NC(=O)[C@H](Cc2c[nH]c3ccccc23)NC(=O)[C@H](Cc2c[nH]c3ccccc23)NC(=O)[C@H](CCCNC(=N)N)NC(=O)[C@H](CCCNC(=N)N)NC1=O
MIC (Klebsiella pneumoniae [8]): > 64 µg/mL | MIC (Staphylococcus aureus [9]): 1 µg/mL | MIC (Pseudomonas aeruginosa [10]): 0.125 µg/mL | fractional inhibitory concentration index (FICI) (Staphylococcus aureus [11]): 0.5 | fractional inhibitory concentration index (FICI) (Escherichia coli [12]): 0.5 | fractional inhibitory concentration index (FICI) (Pseudomonas aeruginosa [13]): 0.375 | fractional inhibitory concentration index (FICI) (Klebsiella pneumoniae [14]): 0.5 | FIC (Staphylococcus aureus [15]): 0.25 | FIC (Pseudomonas aeruginosa [16]): 0.25 | FIC (Escherichia coli [17]): 0.25 | FIC (Staphylococcus aureus [18]): 0.25 | FIC (Pseudomonas aeruginosa [19]): 0.125 | FIC (Klebsiella pneumoniae [20]): 0.25 | TI [21]: 63 | Activity (Staphylococcus aureus [22]): 100% | Activity (Staphylococcus aureus [23]): 100% | Activity [24]: Dose-Dependent Effect | Activity [25]: 100% | Activity [26]: 13% | Activity (Cell membrane [27]): Active | Activity (Cell membrane [28]): Active | Activity (Cell membrane [29]): Active | Activity (Staphylococcus aureus [30]): inactive | Activity (Escherichia coli [31]): inactive
